E-sel inducer: induces E-selectin expression in human endothelial cells; 260,000 tested, 0.37% active; HUVEC E-selectin immunofluorescence imaging; normalized: neutral wells 0, TNF-alpha wells 100; activation, % at 7.58 µM; P16581;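 active means mean E-selectin-positive cell signal at least 10% of the positive control, reached in at least 60% of replicates, without over 20% cell loss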
Target sequence (P16581 whole entry, looked up): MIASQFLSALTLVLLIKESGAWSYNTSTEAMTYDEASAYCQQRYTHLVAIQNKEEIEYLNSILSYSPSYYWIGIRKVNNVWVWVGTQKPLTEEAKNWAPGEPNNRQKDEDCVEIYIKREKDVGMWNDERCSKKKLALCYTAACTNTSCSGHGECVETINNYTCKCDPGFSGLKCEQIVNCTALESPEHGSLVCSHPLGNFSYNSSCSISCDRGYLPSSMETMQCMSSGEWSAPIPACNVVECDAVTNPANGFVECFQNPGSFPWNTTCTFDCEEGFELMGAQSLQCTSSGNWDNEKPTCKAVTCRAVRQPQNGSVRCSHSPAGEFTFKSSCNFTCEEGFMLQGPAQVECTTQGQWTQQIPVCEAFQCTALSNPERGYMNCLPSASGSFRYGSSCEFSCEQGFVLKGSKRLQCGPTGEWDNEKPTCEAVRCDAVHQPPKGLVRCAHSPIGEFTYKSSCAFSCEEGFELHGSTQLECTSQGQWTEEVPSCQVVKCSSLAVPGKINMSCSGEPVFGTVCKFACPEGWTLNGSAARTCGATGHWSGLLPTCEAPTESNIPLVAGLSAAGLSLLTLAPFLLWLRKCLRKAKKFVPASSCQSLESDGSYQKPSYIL
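Test system – human umbilical vein endothelial cells (HUVEC), E-selectin induction · Input – 3,000 HUVEC seeded per well · Buffer or medium – EGM-2, gelatin · Compound dosing – single-point compound dose · Detection – immunofluorescence imaging · Measure – percent E-selectin-positive cells · Controls – TNF-alpha high, DMSO low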
Numbers stand for hits; – = inactive. The entries come from a sample that favours hits as a whole.

SMILES	E-sel inducer
CCCC#Cc1ccc2c(c1)O[C@H](CN(C)S(=O)(=O)c1cccc(OC)c1)[C@@H](C)CN([C@H](C)CO)S2(=O)=O	–
CC(C)CC#Cc1ccc2c(c1)O[C@H](CN(C)C(=O)c1ccccc1)[C@H](C)CN([C@@H](C)CO)S2(=O)=O	84.9
C[C@H](CO)N1C[C@H](C)[C@@H](CN(C)C(=O)C2CCC2)Oc2cc(-c3cncnc3)ccc2S1(=O)=O	–
O=C(C[C@@H]1CC[C@H]2[C@@H](COC[C@@H](O)CN2Cc2ccc3c(c2)OCO3)O1)Nc1ccccc1	–
CC(C)NC(=O)N(C)C[C@@H]1Oc2c(NC(=O)C3CCOCC3)cccc2C(=O)N([C@H](C)CO)C[C@@H]1C	–
CC(C)NC(=O)N(C)C[C@@H]1Oc2ccc(NS(=O)(=O)c3cccs3)cc2CC(=O)N([C@H](C)CO)C[C@H]1C	–
CN(C)c1ccc(/C=C/c2nc3ccccc3c(=O)[nH]2)cc1	–
C[C@@H]1CN([C@H](C)CO)C(=O)c2cc(N(C)C)ccc2O[C@@H](C)CCCCO[C@H]1CN(C)C(=O)Nc1ccccc1	–
CO[C@H]1CN(C)C(=O)c2ccc(NC(=O)C3CCOCC3)cc2OC[C@H](C)N(C(=O)c2ccccc2)C[C@H]1C	–
C[C@H](CO)N1C[C@H](C)[C@H](CN(C)C(=O)NC2CCCCC2)Oc2ccc(NS(=O)(=O)c3ccc(F)cc3)cc2CC1=O	–
Cc1ccc(S(=O)(=O)N(C)C[C@H]2Oc3ccc(NC(=O)c4ccncc4)cc3C(=O)N([C@H](C)CO)C[C@@H]2C)cc1	–
CN(CC(=O)Nc1ccccc1Cl)C1CCCCC1	–
Cc1noc(C)c1NC(=O)N(C)C[C@@H]1Oc2ccc(NC(=O)C3CCCCC3)cc2C(=O)N([C@H](C)CO)C[C@@H]1C	–
CC(=O)N(C)C[C@@H]1Oc2cc(C#Cc3ccccn3)ccc2S(=O)(=O)N([C@H](C)CO)C[C@@H]1C	70.4
COc1ccc(NC(=O)N(C)C[C@H]2Oc3ccc(NS(=O)(=O)c4cn(C)cn4)cc3CC(=O)N([C@H](C)CO)C[C@@H]2C)cc1	–
CNC[C@H]1Oc2ccc(NS(=O)(=O)c3ccc(C)cc3)cc2CC(=O)N([C@@H](C)CO)C[C@@H]1C	–
C[C@H]1CN([C@@H](C)CO)C(=O)c2cccc(NS(=O)(=O)c3cn(C)cn3)c2O[C@@H]1CN(C)Cc1ccc(Cl)c(Cl)c1	–
C[C@@H]1CN([C@@H](C)CO)S(=O)(=O)c2ccc(C#Cc3ccccc3)cc2O[C@@H]1CN(C)CC1CC1	130.6
C[C@@H]1CN([C@H](C)CO)C(=O)c2cccc(NS(=O)(=O)c3cn(C)cn3)c2O[C@@H]1CN(C)Cc1ccc(Cl)c(Cl)c1	67
COc1ccc(S(=O)(=O)N(C)C[C@H]2Oc3ccc(NS(=O)(=O)c4c(C)noc4C)cc3C(=O)N([C@@H](C)CO)C[C@@H]2C)cc1	–
COc1cccc(-c2cnc3c(c2)C(=O)N([C@@H](C)CO)C[C@@H](C)[C@H](CN(C)Cc2ccncc2)O3)c1	–
Nc1ccc2nc(Cc3ccccc3)[nH]c2c1	–
CC=Cc1ccc2n(c1=O)C[C@H]1[C@H](CO)[C@@H](C(=O)NCCc3ccccc3)N(C(=O)CC)[C@@H]21 (mixture of isomers)	–
C[C@H]1CN([C@@H](C)CO)C(=O)Cc2cc(NC(=O)CCCCCC(=O)Nc3ccccc3N)ccc2O[C@H]1CN(C)Cc1ccc(Oc2ccccc2)cc1	–
COc1ccc2c3c(n(C)c2c1)[C@@H](CO)N(Cc1ccncc1)CC31CN(C(=O)NC(C)C)C1	–
C=CCN(CC=C)CC(=O)Nc1cccc(Oc2cnccn2)c1	–
CCCC#Cc1ccc([C@@H]2[C@H]3CN(S(=O)(=O)c4ccccc4C)CCCCN3[C@H]2CO)cc1	–

High-throughput results: PubChem BioAssay, Broad Institute
